PMC2833353 (Cancer research, 2009)
Where a SMILES comes first, the peptide text is derived from it. Bridges are numbered along the chain shown (N, C = ends). The star is where a group is joined. DOTA = O=C(O)CN1CCN(CC(=O)O)CCN(CC(=O)*)CCN(CC(=O)O)CC1

Experiments:
[1] = In vivo biodistribution study in U87MG tumor-bearing mice; settings: female, athymic nude (nu/nu), mouse, iv, total radioactivity; for tissue uptake at 24 h: kidneys; for tissue to tissue ratio at 4 h: tumor / blood
Summary of the method: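 Female athymic nu/nu mice with subcutaneous shoulder U87MG xenografts (2 × 10^7 cells; tumors ~8–10 mm) were anesthetized and given ~100 μCi of 64Cu-DOTA-labeled knottin peptide by tail vein, then sacrificed at 0.5, 1, 4 or 24 h. Tumor, blood, kidneys and other organs were weighed and gamma-counted against a tracer aliquot, giving %ID/g and tumor-to-organ ratios. Mean ± SD, ≥3 mice.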

U87MG cells = settings: read-out: IC50, competition binding of 125I-echistatin on U87MG cells; cited from earlier work
[2] = target: integrin αvβ3 (Homo sapiens) (UniProt P06756); settings: cited from earlier work
integrin αvβ3 (Homo sapiens), sequence (P06756 31-1048, chain 1 of 2): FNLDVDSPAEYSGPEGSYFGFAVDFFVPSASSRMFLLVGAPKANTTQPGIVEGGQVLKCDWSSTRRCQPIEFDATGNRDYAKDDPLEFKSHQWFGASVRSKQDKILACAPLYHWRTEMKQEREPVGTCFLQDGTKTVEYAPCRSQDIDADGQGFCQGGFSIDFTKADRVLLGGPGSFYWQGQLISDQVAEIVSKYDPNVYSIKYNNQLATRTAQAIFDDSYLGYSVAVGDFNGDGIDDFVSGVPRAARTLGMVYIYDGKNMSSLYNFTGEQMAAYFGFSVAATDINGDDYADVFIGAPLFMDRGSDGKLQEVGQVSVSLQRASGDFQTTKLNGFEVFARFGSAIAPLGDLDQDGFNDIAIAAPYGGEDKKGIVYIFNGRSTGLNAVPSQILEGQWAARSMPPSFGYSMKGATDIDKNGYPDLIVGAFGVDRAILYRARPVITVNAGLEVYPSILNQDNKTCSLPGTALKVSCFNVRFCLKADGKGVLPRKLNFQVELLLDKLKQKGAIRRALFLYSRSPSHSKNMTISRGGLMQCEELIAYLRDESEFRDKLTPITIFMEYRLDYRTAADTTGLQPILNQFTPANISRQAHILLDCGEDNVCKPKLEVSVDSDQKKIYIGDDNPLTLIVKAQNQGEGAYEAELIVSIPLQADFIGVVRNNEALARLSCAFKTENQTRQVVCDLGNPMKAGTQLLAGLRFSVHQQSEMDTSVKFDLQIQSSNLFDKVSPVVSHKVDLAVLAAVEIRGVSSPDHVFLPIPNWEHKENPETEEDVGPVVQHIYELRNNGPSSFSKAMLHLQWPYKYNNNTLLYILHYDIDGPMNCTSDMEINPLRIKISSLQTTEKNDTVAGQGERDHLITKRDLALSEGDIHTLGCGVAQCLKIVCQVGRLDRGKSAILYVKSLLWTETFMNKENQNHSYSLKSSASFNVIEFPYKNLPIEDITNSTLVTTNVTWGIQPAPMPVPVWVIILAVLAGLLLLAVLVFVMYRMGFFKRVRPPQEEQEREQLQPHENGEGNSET
integrin αvβ3 (Homo sapiens), sequence (P05106 27-788, chain 2 of 2, further chain): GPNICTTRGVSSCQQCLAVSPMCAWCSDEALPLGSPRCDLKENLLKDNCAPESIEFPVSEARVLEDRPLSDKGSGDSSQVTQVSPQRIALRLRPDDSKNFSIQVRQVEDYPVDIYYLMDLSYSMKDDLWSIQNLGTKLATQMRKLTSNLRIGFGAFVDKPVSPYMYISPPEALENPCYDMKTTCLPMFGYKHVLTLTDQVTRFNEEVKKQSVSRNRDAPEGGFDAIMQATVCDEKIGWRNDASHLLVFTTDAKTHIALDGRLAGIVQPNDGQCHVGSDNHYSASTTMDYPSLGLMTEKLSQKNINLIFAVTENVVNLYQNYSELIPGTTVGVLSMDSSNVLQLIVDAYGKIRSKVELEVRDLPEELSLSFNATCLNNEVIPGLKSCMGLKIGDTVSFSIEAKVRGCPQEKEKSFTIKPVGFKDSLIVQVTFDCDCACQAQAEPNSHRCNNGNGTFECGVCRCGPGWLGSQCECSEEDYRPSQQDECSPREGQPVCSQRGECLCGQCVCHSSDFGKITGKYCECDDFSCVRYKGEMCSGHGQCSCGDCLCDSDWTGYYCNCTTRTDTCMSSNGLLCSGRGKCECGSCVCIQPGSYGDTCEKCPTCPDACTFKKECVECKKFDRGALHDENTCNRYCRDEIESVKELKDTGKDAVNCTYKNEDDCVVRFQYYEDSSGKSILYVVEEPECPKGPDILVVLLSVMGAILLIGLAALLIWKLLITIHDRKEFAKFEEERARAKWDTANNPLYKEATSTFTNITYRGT

Echistatin, sequence (P17347 131-179): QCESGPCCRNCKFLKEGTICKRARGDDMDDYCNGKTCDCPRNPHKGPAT

Molecule	tissue uptake at 24 h [1] [%ID/g]	tissue to tissue ratio at 4 h [1]	IC50 (U87MG cells) [nM]	Kd [2] [nM]
CC(C)C[C@@H]1NC(=O)[C@@H]2CSSC[C@@H](C(=O)NCC(N)=O)NC(=O)[C@H](Cc3ccccc3)NC(=O)CNC(=O)[C@H](CC(N)=O)NC(=O)[C@@H]3CCCN3C(=O)CNC(=O)[C@@H]3CSSC[C@H](NC(=O)[C@H](CO)NC(=O)[C@H]([C@@H](C)O)NC(=O)[C@@H]4CCCN4C(=O)[C@H](C)NC(=O)[C@H](Cc4c[nH]c5ccccc45)NC(=O)[C@H](CC(=O)O)NC(=O)CNC(=O)[C@H](CCCNC(=N)N)NC(=O)CNC(=O)[C@H](CCC(N)=O)NC(=O)[C@@H]4CCCN4C(=O)[C@@H](NC(=O)CNC(=O)CN4CCN(CC(=O)O)CCN(CC(=O)O)CCN(CC(=O)O)CC4)CSSC[C@H](NC(=O)CNC(=O)[C@H](C)NC1=O)C(=O)N[C@@H](C(C)C)C(=O)N3)C(=O)N[C@@H](CO)C(=O)N[C@@H](CCC(N)=O)C(=O)N[C@@H](CC(=O)O)C(=O)N[C@@H](CO)C(=O)N[C@@H](CC(=O)O)C(=O)N2 [^64Cu-DOTA-2.5D, metal not drawn] ({DOTA}-GCPQGRGDWAPTSCSQDSDCLAGCVCGPNGFCG-NH2; disulfide 2-24, 14-26, 20-32; C-terminus assumed)	1.25 ± 0.11	24.9 ± 2.62		
CC(C)C[C@@H]1NC(=O)[C@@H]2CSSC[C@@H](C(=O)NCC(N)=O)NC(=O)[C@H](Cc3ccccc3)NC(=O)CNC(=O)[C@H](CC(N)=O)NC(=O)[C@@H]3CCCN3C(=O)CNC(=O)[C@@H]3CSSC[C@H](NC(=O)[C@H]([C@@H](C)O)NC(=O)[C@H](CC(C)C)NC(=O)[C@@H]4CCCN4C(=O)[C@@H]4CCCN4C(=O)[C@H](CC(N)=O)NC(=O)[C@H](CC(=O)O)NC(=O)CNC(=O)[C@H](CCCNC(=N)N)NC(=O)[C@@H]4CCCN4C(=O)[C@H](CCCNC(=N)N)NC(=O)[C@@H]4CCCN4C(=O)[C@@H](NC(=O)CNC(=O)CN4CCN(CC(=O)O)CCN(CC(=O)O)CCN(CC(=O)O)CC4)CSSC[C@H](NC(=O)CNC(=O)[C@H](C)NC1=O)C(=O)N[C@@H](C(C)C)C(=O)N3)C(=O)N[C@@H](CO)C(=O)N[C@@H](CCC(N)=O)C(=O)N[C@@H](CC(=O)O)C(=O)N[C@@H](CO)C(=O)N[C@@H](CC(=O)O)C(=O)N2 [^64Cu-DOTA-2.5F, metal not drawn] ({DOTA}-GCPRPRGDNPPLTCSQDSDCLAGCVCGPNGFCG-NH2; disulfide 2-24, 14-26, 20-32)	1.09 ± 0.15	42.3 ± 8.65		
Echistatin (from UniProt P17347)				0.36
